Screening results (PubChem BioAssay)
HUVEC prolif 384 – inhibitors of HUVEC proliferation, primary screen, cell-based, 384-well. actives 1.1% (n = 86,000). CellTiter-Glo luminescence, 72 h; hits give low values. AID 648, 2007. viability, % at 10 µM (by protocol);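 active means viability at or below 30%; inactive means viability above 30%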
H69AR inhibit – proliferation blockers of H69AR lung cancer cells, primary screen, cell-based, human, 86K library; H69AR lung tumor viability, ATP luminescence, 72 h; hits give low values; viability, % at 10 µM; actives 6% (n = 85,000); AID 598, 2007;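 active means viability at or below 40%; inactive means viability above 40%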;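 further: multidrug resistant small cell line overexpressing MRP-1 efflux transporter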
HCT116 bCat-KO – primary screen for growth suppressors in beta-catenin knockout HCT116 cells (colon tumor, human) | HCT116 beta-catenin knockout viability, CellTiter-Glo, 60 h; hits give low values | actives 1.5% (n = 140,000) | AID 818, 2007 | viability, % at 10 µM;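 active means viability at or under a set limit, the compound median less 4 SD, cut at about 6% in these data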
Lung fibro prol – antiproliferative effect on LL 47 fibroblasts – human, LL 47 cells, CellTiter-Glo luminescence, primary screen; LL 47 human lung fibroblast viability, ATP luminescence; hits give low values; viability, % at 10 µM; actives 1.1% (n = 85,000);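 active means viability at or below 50% in the single dose screen; inactive means viability above 50%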;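 further: compound exposure lasted 72 h before the ATP readout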
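Benchmarks: Cell-only wells, no compound | Test system: LL 47 human lung fibroblasts, passage 12 or lower | Input: 1,150 cells/well | Measured by: CellTiter-Glo luminescence measuring cellular ATP | Medium: IMEM, 15% FBS supplement | Schedule: Overnight attachment after seeding, then 72 h compound exposure at 37 °C | Doses: Compound addition at 0.1% DMSO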
HCT116 PTEN-null – growth suppression of PTEN-null HCT116, primary screen, cell-based, CellTiter-Glo | HCT116 PTEN-null viability, 60 h; hits give low values | viability, % at 10 µM | actives 1.2% (n = 140,000);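 active means viability at or below a set limit, 4 SD under the median of all tested compounds, cut at about 3.7% in these data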;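 further: PTEN knockout HCT116 line with beta catenin targeted HCT116 as companion control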
Numbers stand for hits; 0 = inactive; - = no result given. Only a selection was taken, and hits are over-represented in it overall.

SMILES | HUVEC prolif 384 | H69AR inhibit | HCT116 bCat-KO | Lung fibro prol | HCT116 PTEN-null
N#CCSc1nc2cc(C(=O)N3CCC(C(N)=O)CC3)ccc2c2nc3ccccc3n12 | 0 | 0 | 5.0 | 0 | 0
Cc1cc(C)c2c(CN3CCN(Cc4ccc5c(c4)OCO5)CC3)cc(=O)oc2c1C | 0 | 33 | 0 | 0 | 0
CCOC(=O)c1c(-c2cccs2)csc1NC(=O)c1ccco1 | 0 | 0 | 0 | 0 | 0
Cc1oc(-c2ccccc2)cc1C(=O)Nc1ccc(N(C)C)cc1 | 0 | 0 | 0 | 0 | 0
CCc1ccc(OCC(=O)NC(NC(=S)Nc2ccccc2)C(Cl)(Cl)Cl)cc1 (stereo not drawn) | - | - | 2.4 | - | 0
CCOC(=O)c1c(C2COc3ccccc3O2)csc1NC(=O)c1ccco1 (stereo not drawn) | 0 | 30.7 | 0 | 0 | 0
Clc1ccc(C2=Nn3c(nnc3-c3n[nH]c4c3CCC4)SC2)cc1 | 0 | 15 | 0 | 0 | 0
Cc1ccc(-c2nc3cccnc3o2)cc1NC(=O)COc1ccc(Cl)cc1C | 0 | 6.9 | 0 | 0 | 0
N=C1S/C(=C\c2ccc(-c3cccc(Cl)c3)o2)C(=O)N1c1nccs1 | - | - | 5.4 | - | 2.9
Cc1c(C(=O)OCCOC(C)C)[nH]c2c1C(=O)CC(c1ccco1)C2 (stereo not drawn) | 0 | 0 | 0 | 0 | 0
C=CCNC(=O)C1CC(=O)N(c2ccc(OCC(=O)Nc3ccc(Cl)c(C(F)(F)F)c3)cc2)C1 (stereo not drawn) | 0 | 14 | 1.9 | 0 | 1.9
CCOC(=O)c1c(C)c(C(=O)N2CCc3ccccc3C2)c(C)n1CC | 0 | 16 | 0 | 0 | 0
CCOC(=O)Cc1csc(NC(=O)NC2(C(F)(F)F)Oc3ccc(Cl)cc3O2)n1 (stereo not drawn) | - | - | 0 | - | 0
CCn1c(C)nc2cc(C(=O)n3cc(C(=O)c4ccccc4O)cn3)ccc21 | - | - | 0 | - | 0
O=C(CSc1nc2ccccc2o1)Nc1cc(C(F)(F)F)ccc1N1CCOCC1 | - | - | 0 | - | 0
COC(=O)c1[nH]c2c(c1C)C(=O)CC(c1cc(OC)ccc1OC)C2 (stereo not drawn) | 0 | 21.8 | 0 | 0 | 0
CCCCCc1c(C)c(C#N)c2nc3ccccc3n2c1-n1ccnc1C | - | - | 0 | - | 0
COC(=O)C(O)(CC(=O)Nc1ccccc1OC)C(F)(F)F (stereo not drawn) | 0 | 0 | 0 | 0 | 0
Cc1ccc(/C=C2/Sc3ccccc3N(CC(=O)NCCCOC(C)C)C2=O)cc1 | - | - | 0 | - | 0
COC(=O)c1cc(=O)n(CCc2ccccc2F)c(=Nc2ccc(F)c(Cl)c2)s1 | 8.9 | 1.5 | 0 | 16 | 0
O=C(Nc1ccccc1)Nc1ccc(C(=O)N2CCOCC2)cc1 | 0 | 0 | 0 | 0 | 0
CCOC(=O)C1=C(Cc2ccc(C)cc2)C(=O)c2ccccc2C1=O | 17.5 | 2.0 | 0 | 0 | 0
O=c1c(Cl)c(NCc2ccccc2Cl)cnn1C12CC3CC(CC(C3)C1)C2 | - | - | 0 | - | 0
Cc1cc(NC(=O)CSc2nc3c(c(=O)n2-c2ccc(Br)cc2)SCC3)no1 | 0 | 20 | 0 | 49 | 0
COc1ccc(NS(=O)(=O)c2cc(OCC(N)=O)c(C)cc2Cl)cc1 | - | - | 0 | - | 0
SMILES | HUVEC prolif 384 | H69AR inhibit | HCT116 bCat-KO | Lung fibro prol | HCT116 PTEN-null
CC1(C)OC(=O)N(CCc2ccccc2)C1(C)O (stereo not drawn) | 0 | 0 | 0 | - | 0
CCNC(=O)NC(=O)C(C)OC(=O)C1CCN(S(=O)(=O)c2ccc(C)c(C)c2)CC1 (stereo not drawn) | - | - | 0 | - | 0
O=C(O)c1ccc(N2Cc3ccccc3C2)cc1O | - | - | 0 | - | 0
COc1ccccc1NC(=O)C1C2C=CC(O2)C1C(=O)O (stereo not drawn) | 0 | 0 | 0 | 50 | 0
O=S(=O)(NCC1CCCO1)c1ccc(S(=O)(=O)N(Cc2ccc(F)cc2)Cc2ccco2)cc1 (stereo not drawn) | - | - | 0 | - | 0
Cc1nc(NC(=O)c2ccccc2)sc1-c1csc(N)n1 | 0 | 30 | 0 | 0 | 0
CCn1c(COc2ccc(C)cc2)nnc1SCC(=O)Nc1cc(OC)ccc1OC | 0 | 18.4 | 0 | 0 | 0
COc1cccc(NC(=O)NC2(C(F)(F)F)Oc3ccccc3O2)c1 | 0 | 23 | 0 | 0 | 0
Cc1ccc(S(=O)(=O)N2CCN(C(=O)CSc3ncc(C(F)(F)F)cc3Cl)CC2)cc1 | 0 | 6.2 | 0 | 0 | 0
CC(C)N(Cc1nnc(-c2ccccc2Cl)o1)C(=O)c1cccc(C#N)c1 | 0 | 0 | - | 0 | -
O=C(C1CCCO1)N1CCN(C(=S)Nc2ccccc2Cl)CC1 (stereo not drawn) | - | - | 0 | - | 0
CC1C/C(=N\Nc2ccc(S(N)(=O)=O)cc2[N+](=O)[O-])CC(C)(C)C1 (stereo not drawn) | - | - | 0 | - | 0
Cc1c(NC2=C(Cl)C(=O)N(c3ccccc3)C2=O)c(=O)n(-c2ccccc2)n1C | 0 | 4.8 | 0 | 0 | 0
O=C1C2C3C=CC(C3)C2C(=O)N1c1cccc(-c2nc3ccccc3o2)c1 (stereo not drawn) | 0 | 0 | 0 | 0 | 0
C=C(C)CN1CCN(c2c(CCC#N)c(C)c(C#N)c3nc4ccccc4n23)CC1 | 0 | 38 | 2.9 | 0 | 3.1
